What all share (assay type): functional
The test system of one assay is Mus musculus. The assay is described as follows: Ratio of in vivo number of survivors / total infected. Also noted: reference not given here.
In another assay the test system is Aspergillus fumigatus. The assay is described as follows: In vitro antifungal activity against Aspergillus fumigatus. The conditions noted are these: Aspergillus fumigatus; read-out: MIC. In a few lines:
(§1)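 Broth microdilution MIC in Sabouraud's glucose broth; final inocula 1 × 10^5 cells/mL (yeast) or 1 × 10^5 conidia/mL (mold and dermatophyte).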

Assay [1] deals with Candida albicans. The assay is described as follows: Minimum effective concentration for inhibition of pseudomycelium formation in Candida albicans. Conditions: Candida albicans; read-out: MEC. Summed up: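 C. albicans KE-2 (clinical isolate) at a final 1 × 10^6 yeast cells/mL in EMEM with 20% calf serum; compounds diluted by the same microtiter system as for MICs. After incubation, wells were Giemsa-stained (5% in phosphate buffer) and read by microscope. MEC is the lowest concentration preventing typical pseudomycelium formation.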

Another assay relates to Trichophyton benhamiae. The assay is described as follows: In vitro antifungal activity against Trichophyton asteroides. Conditions: Trichophyton benhamiae; read-out: MIC. Summed up:
as §1

The test system of assay [2] is Candida albicans. The assay is described as follows: In vitro antifungal activity against Candida albicans. Conditions: Candida albicans; read-out: MIC. Summed up: as §1

In brackets after ≈: the same amount, converted by molar mass. Where only a bound is given, the exact number is not on record here.

As to `Cc1ccccc1C(=O)C(O)(Cn1cncn1)c1ccccc1C` (stereo not given), in the assay on Mus musculus, the No. of survivors came out at 0. In addition, the values for the MIC in the assay on Aspergillus fumigatus, in the assay on Trichophyton benhamiae and in the assay with Candida albicans [2] were more than 100 mg/L, 3.1 mg/L (≈ 9.65 µM) and more than 100 mg/L, respectively. Further, in the assay on Candida albicans [1], the minimal effective concentration amounted to 5 µg/mL.

For `CC(C)[C@H]1OCO[C@]1(Cn1cncn1)c1ccc(Cl)cc1`, the No. of survivors with Mus musculus is reported as 7. Besides, the figures for the minimal inhibitory concentration (MIC) with Aspergillus fumigatus, in the assay with Trichophyton benhamiae and with Candida albicans [2] were 100 mg/L (≈ 325 µM), 0.2 mg/L (≈ 0.65 µM) and more than 100 mg/L, respectively. The minimal effective concentration with Candida albicans [1] came out at 0.04 µg/mL.

For the molecule `OC(c1ccc(Cl)cc1Cl)C(O)(Cn1ccnc1)c1ccc(Cl)cc1Cl` (stereo not given), in the assay on Mus musculus, the No. of survivors is recorded as 3. For the same molecule, the MIC in the assay on Aspergillus fumigatus came to 100 mg/L (≈ 231 µM); with Trichophyton benhamiae it was 0.1 mg/L (≈ 0.231 µM); with Candida albicans [2], 50 mg/L (≈ 116 µM). Further, the minimal effective concentration with Candida albicans [1] worked out at 1.25 µg/mL.

For `O=C(c1ccc(Cl)cc1)C(O)(Cn1cncn1)C1CCCCC1` (stereo not given), the No. of survivors in the assay with Mus musculus stood at 0. For the same molecule, the MIC in the assay on Aspergillus fumigatus was 50 mg/L (≈ 150 µM); in the assay with Trichophyton benhamiae, 0.8 mg/L (≈ 2.4 µM); with Candida albicans [2], more than 100 mg/L. In addition, in the assay with Candida albicans [1], the minimal effective concentration amounted to 0.08 µg/mL.

As for `CCCC(=O)C(O)(Cn1cncn1)c1ccc(Cl)cc1` (stereo not given), the No. of survivors in the assay with Mus musculus turned out to be 0. Besides, the MIC worked out at 12.5 mg/L (≈ 42.6 µM) in the assay on Aspergillus fumigatus, 0.1 mg/L (≈ 0.34 µM) with Trichophyton benhamiae and 100 mg/L (≈ 340 µM) in the assay with Candida albicans [2]. Further, in the assay on Candida albicans [1], the minimal effective concentration stood at 0.08 µg/mL.

For `O=C1O[C@H](c2ccc(Cl)cc2Cl)[C@@](Cn2cncn2)(c2ccc(Cl)cc2Cl)O1`, the No. of survivors with Mus musculus is recorded as 0. Besides, the MIC was more than 100 mg/L in the assay on Aspergillus fumigatus, 0.1 mg/L (≈ 0.218 µM) in the assay on Trichophyton benhamiae and more than 100 mg/L in the assay on Candida albicans [2]. Further, in the assay on Candida albicans [1], the minimal effective concentration is 0.16 µg/mL.

Turning to `O=C(c1ccc(F)cc1)C(O)(Cn1cncn1)c1ccc(Cl)cc1Cl` (stereo not given), the No. of survivors in the assay with Mus musculus was determined as 2. The results for the MIC with Aspergillus fumigatus, with Trichophyton benhamiae and in the assay with Candida albicans [2] were more than 100 mg/L, 0.1 mg/L (≈ 0.263 µM) and more than 100 mg/L, respectively. Also, in the assay on Candida albicans [1], the minimal effective concentration was 1.25 µg/mL.

Turning to `CCCC(O)(c1ccc(F)cc1)C(O)(Cn1cncn1)c1ccc(Cl)cc1` (stereo not given), the No. of survivors in the assay with Mus musculus is recorded as 7. For the same molecule, the minimal inhibitory concentration (MIC) with Aspergillus fumigatus was more than 100 mg/L; with Trichophyton benhamiae, 0.2 mg/L (≈ 0.513 µM); with Candida albicans [2] it was more than 100 mg/L. For the same molecule, the minimal effective concentration in the assay with Candida albicans [1] amounted to 0.31 µg/mL.

`CCCCC(O)(Cn1cncn1)C(=O)c1ccc(Cl)cc1` (stereo not given): in the assay on Mus musculus, the No. of survivors was determined as 2. Moreover, the values for the MIC with Aspergillus fumigatus, in the assay with Trichophyton benhamiae and with Candida albicans [2] were 100 mg/L (≈ 325 µM), 0.2 mg/L (≈ 0.65 µM) and 100 mg/L (≈ 325 µM), respectively. In addition, the minimal effective concentration in the assay with Candida albicans [1] is 0.31 µg/mL.

Consider `O=C(c1ccccc1)C(O)(Cn1cncn1)c1ccc(Cl)cc1Cl` (stereo not given), for which, in the assay with Mus musculus, the No. of survivors worked out at 7. Moreover, the figures for the MIC in the assay with Aspergillus fumigatus, in the assay on Trichophyton benhamiae and in the assay with Candida albicans [2] were more than 100 mg/L, 0.1 mg/L (≈ 0.276 µM) and more than 100 mg/L, respectively. In the assay on Candida albicans [1], the minimal effective concentration was 1.25 µg/mL.

Consider `O=C(c1ccccc1Cl)C(O)(Cn1cncn1)c1ccccc1Cl` (stereo not given), for which the No. of survivors in the assay with Mus musculus is on record as 2. The figures for the MIC with Aspergillus fumigatus, in the assay with Trichophyton benhamiae and with Candida albicans [2] were 50 mg/L (≈ 138 µM), 0.1 mg/L (≈ 0.276 µM) and 50 mg/L (≈ 138 µM), respectively. Further, in the assay on Candida albicans [1], the minimal effective concentration amounted to 0.08 µg/mL.

Regarding `O=C(c1ccc(Cl)cc1Cl)C(O)(Cn1ccnc1)c1ccc(Cl)cc1` (stereo not given), the No. of survivors with Mus musculus was 0. For the same molecule, the MIC with Aspergillus fumigatus stood at 25 mg/L (≈ 63.2 µM); in the assay on Trichophyton benhamiae it was 0.1 mg/L (≈ 0.253 µM); in the assay on Candida albicans [2], 25 mg/L (≈ 63.2 µM). Moreover, the minimal effective concentration in the assay with Candida albicans [1] was found to be 2.5 µg/mL.

As to `O=C(c1ccccc1Cl)C(O)(Cn1ccnc1)c1ccccc1Cl` (stereo not given), in the assay on Mus musculus, the No. of survivors came to 2. In addition, the MIC in the assay on Aspergillus fumigatus was more than 100 mg/L; in the assay with Trichophyton benhamiae, 0.1 mg/L (≈ 0.277 µM); in the assay on Candida albicans [2], more than 100 mg/L. Besides, the minimal effective concentration with Candida albicans [1] came out at 2.5 µg/mL.

As for `CC(C)CC(=O)C(O)(Cn1cncn1)c1ccc(Cl)cc1Cl` (stereo not given), the No. of survivors in the assay on Mus musculus turned out to be 0. Further, the MIC came out at 100 mg/L (≈ 292 µM) with Aspergillus fumigatus, 0.1 mg/L (≈ 0.292 µM) with Trichophyton benhamiae and 100 mg/L (≈ 292 µM) in the assay on Candida albicans [2]. Besides, the minimal effective concentration with Candida albicans [1] was 0.02 µg/mL.

As to `CC(C)(C)C(=O)C(O)(Cn1cncn1)c1ccc(Cl)cc1Cl` (stereo not given), in the assay with Mus musculus, the No. of survivors came to 7. Also, the MIC is more than 100 mg/L in the assay on Aspergillus fumigatus, 0.1 mg/L (≈ 0.292 µM) in the assay with Trichophyton benhamiae and more than 100 mg/L in the assay with Candida albicans [2]. For the same molecule, the minimal effective concentration in the assay on Candida albicans [1] stood at 0.04 µg/mL.

`O=C(c1ccccc1Cl)C(O)(Cn1cncn1)c1ccc(F)cc1` (stereo not given): the No. of survivors with Mus musculus stood at 0. For the same molecule, the MIC was more than 100 mg/L in the assay on Aspergillus fumigatus, 0.4 mg/L (≈ 1.16 µM) with Trichophyton benhamiae and 100 mg/L (≈ 289 µM) with Candida albicans [2]. Further, the minimal effective concentration in the assay on Candida albicans [1] was 10 µg/mL.

For the molecule `CCCC(=O)C(O)(Cn1cncn1)c1ccc(Cl)cc1Cl` (stereo not given), in the assay with Mus musculus, the No. of survivors was determined as 4. The MIC with Aspergillus fumigatus turned out to be 50 mg/L (≈ 152 µM); with Trichophyton benhamiae it was 0.1 mg/L (≈ 0.305 µM); in the assay on Candida albicans [2], 50 mg/L (≈ 152 µM). Moreover, the minimal effective concentration in the assay with Candida albicans [1] stood at 0.04 µg/mL.

On to `CCCCC(=O)C(O)(Cn1ccnc1)c1ccc(Cl)cc1Cl` (stereo not given), for which the No. of survivors with Mus musculus turned out to be 0. Moreover, the MIC was more than 100 mg/L with Aspergillus fumigatus, 0.1 mg/L (≈ 0.293 µM) in the assay with Trichophyton benhamiae and more than 100 mg/L with Candida albicans [2]. In the assay with Candida albicans [1], the minimal effective concentration was 0.04 µg/mL.

For orientation: MIC means the lowest concentration found to suppress growth.

The values above are taken from ChEMBL document CHEMBL1123760, “Synthesis and oral antifungal activity of novel azolylpropanolones and related compounds” (1987).
